The text below walks through data of ChEMBL document CHEMBL1132491, “Benzimidazole derivatives. 2. Synthesis and structure-activity relationships of new azabicyclic benzimidazole-4-carboxylic acid derivatives with affinity for serotoninergic 5-HT(3) receptors” (J Med Chem, 1999).

pKi: −log10 of the molar value.

The pKi is the Ki on a negative log10 scale, so that one unit is a factor of ten.

Assay [1] deals with T1, Serotonin 3 (5-HT3) receptor (Rattus norvegicus, UniProt P35563+Q9JJ16).
T1 sequence (P35563 whole entry): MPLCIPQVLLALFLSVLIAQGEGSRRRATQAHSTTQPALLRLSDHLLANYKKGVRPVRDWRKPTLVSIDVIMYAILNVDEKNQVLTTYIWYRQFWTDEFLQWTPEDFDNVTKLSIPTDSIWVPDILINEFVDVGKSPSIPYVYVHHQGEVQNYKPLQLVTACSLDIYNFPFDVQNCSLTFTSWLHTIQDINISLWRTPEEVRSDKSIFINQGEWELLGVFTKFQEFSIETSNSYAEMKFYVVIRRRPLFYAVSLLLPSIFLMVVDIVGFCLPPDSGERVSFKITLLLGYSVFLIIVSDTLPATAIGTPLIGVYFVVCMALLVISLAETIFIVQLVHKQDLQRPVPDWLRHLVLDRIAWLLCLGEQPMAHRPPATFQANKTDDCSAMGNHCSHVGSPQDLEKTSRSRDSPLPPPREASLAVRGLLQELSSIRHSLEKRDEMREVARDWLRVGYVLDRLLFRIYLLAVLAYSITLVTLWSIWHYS
T1 sequence (Q9JJ16 whole entry): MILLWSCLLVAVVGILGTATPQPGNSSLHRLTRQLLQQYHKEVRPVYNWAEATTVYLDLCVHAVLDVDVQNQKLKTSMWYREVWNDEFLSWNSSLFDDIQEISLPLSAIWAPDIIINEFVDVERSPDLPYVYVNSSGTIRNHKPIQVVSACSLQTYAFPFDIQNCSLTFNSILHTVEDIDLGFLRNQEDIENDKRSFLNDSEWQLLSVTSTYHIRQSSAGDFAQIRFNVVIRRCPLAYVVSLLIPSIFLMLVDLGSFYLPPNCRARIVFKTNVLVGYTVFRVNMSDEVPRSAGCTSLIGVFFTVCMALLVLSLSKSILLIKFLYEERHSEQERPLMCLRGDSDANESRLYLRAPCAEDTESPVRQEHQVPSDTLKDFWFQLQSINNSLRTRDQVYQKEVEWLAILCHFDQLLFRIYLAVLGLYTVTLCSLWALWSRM
The assay is described as follows: In vitro affinity at serotonergic 5-hydroxytryptamine 3 receptor by radioligand binding assay, using [3H]-LY 278584 in rat cerebral cortex membranes. The assay is classed as cell membranes. The method in brief:
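Rat cerebral cortex membranes prepared in 0.32 M sucrose, then washed in 50 mM Tris-HCl pH 7.4 and preincubated at 37 °C for 10 min. About 2 mg/mL protein incubated 30 min at 25 °C with 0.7 nM [3H]LY 278584 and six competitor concentrations. Buffer contained pargyline, ascorbate and CaCl2. Nonspecific binding defined with 10 μM 5-HT. Triplicates, filtration, scintillation counting. Ki from IC50 via Cheng–Prusoff, means of 2–4 assays.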

In assay [2] the target is 5-hydroxytryptamine receptor 4 (Rattus norvegicus, UniProt Q62758). Nature of the assay: In vitro affinity at serotonergic 5-hydroxytryptamine 4 receptor by radioligand binding assay using [3H]GR-113808 in rat striatum membranes. The assay is classed as cell membranes.
Sequence of 5-hydroxytryptamine receptor 4 (Q62758 whole entry): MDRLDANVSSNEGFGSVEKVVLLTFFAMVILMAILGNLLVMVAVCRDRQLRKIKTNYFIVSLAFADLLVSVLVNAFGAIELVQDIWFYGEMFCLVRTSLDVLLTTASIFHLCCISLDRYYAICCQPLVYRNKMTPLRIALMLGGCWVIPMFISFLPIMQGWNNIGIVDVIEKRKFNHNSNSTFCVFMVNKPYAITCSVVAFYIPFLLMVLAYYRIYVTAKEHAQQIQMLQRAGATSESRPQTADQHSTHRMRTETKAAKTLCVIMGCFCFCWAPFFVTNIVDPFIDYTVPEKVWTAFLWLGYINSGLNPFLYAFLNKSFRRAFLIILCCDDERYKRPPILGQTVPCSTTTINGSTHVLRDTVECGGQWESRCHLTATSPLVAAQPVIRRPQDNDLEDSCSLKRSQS
For assay [3], the species on record is Cavia porcellus. The assay is described as follows: Single-point analysis using 5(10e-9) M concentration of the antagonist (pA2= -log([B]/concentration ratio-1); [B] =concentration of the antagonist). The assay is classed as functional. Particulars: read-out: pA2 (converted). The method in brief:
(§1)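 Ileal strip preparation with methysergide 10^-6 M present. Paired noncumulative 5-HT curves are run, with the antagonist at 5×10^-9 M added 30 min before the second curve. The concentration ratio is taken at the 5-HT level giving 50% of the control maximum in the ≥10^-6 M phase. Single-point pA2 = −log([B]/(CR−1)) (Furchgott).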

For assay [4], the target named is Serotonin 3 (5-HT3) receptor (Homo sapiens) (UniProt P46098+A5X5Y0+O95264+Q70Z44+Q8WXA8). Particulars: Cavia porcellus; Ileum.
The target of assay [5] is T1, Serotonin 3 (5-HT3) receptor. The assay is described as follows: Compound was evaluated for its in vitro affinity at serotonergic 5-hydroxytryptamine 3 receptor by radioligand binding assay, using [3H]-LY 278584 in rat cerebral cortex membranes. The assay is classed as cell membranes.
For assay [6], the species on record is Cavia porcellus. Nature of the assay: Single-point analysis using 5(10e-9) M concentration of the antagonist (pA2= -log([B]/concentration ratio-1); [B] =concentration of the antagonist). The assay is classed as functional. Particulars: read-out: pA2 (converted). The method in brief: as §1

With `O=C(N[C@@H]1CN2CCC1CC2)c1cc(Br)cc2nc[nH]c12`, the pKi in assay [1] is 9.55; in assay [2] it was 7.42.

Consider `O=C(NC1CN2CCC1CC2)c1cc(Br)cc2nc[nH]c12` (stereo not given), for which the results for the pKi in assay [1] and in assay [2] were 9.54 and 6.77, respectively.

Consider `CN1C2CCCC1CC(NC(=O)c1cc(Cl)cc3nc[nH]c13)C2` (stereo not given), for which the pKi was 7.08 in assay [1] and less than 6.00 in assay [2].

In the case of `CN1C2CCC1CC(NC(=O)c1cc(Cl)cc3nc[nH]c13)C2` (stereo not given), the pKi is 7.78 in assay [1] and 6.50 in assay [2].

For `CN1C2CCC1CC(NC(=O)c1cccc3[nH]cnc13)C2` (stereo not given), the pKi in assay [1] was 6.93; in assay [2], less than 5.00.

Take `O=C(NC1CN2CCC1CC2)c1cc(Cl)c([N+](=O)[O-])c2nc[nH]c12` (stereo not given): the pKi in assay [1] was 8.28; in assay [2] it was less than 6.00.

Molecule `CN1C2CCCC1CC(OC(=O)c1cc(Cl)cc3[nH]cnc13)C2` (stereo not given) gave a pKi in assay [1] of 7.05.

Turning to `O=C(N[C@@H]1CN2CCC1CC2)c1cc(Cl)cc2nc[nH]c12`, the Kb in the assay filed under Cavia porcellus [3] is 0.126 nM. Moreover, the negative-log Ki (pKi) in assay [1] was 9.89; in assay [2], less than 5.00. In addition, the ED50 in assay [4] was found to be 17000 nM.

As for `CCC1CCN(C)C[C@@H]1NC(=O)c1cccc2nc[nH]c12` (stereo not given in full), the pKi in assay [1] is 7.42; in assay [2], less than 5.00.

Turning to `CN1C2CCCC1CC(OC(=O)c1cccc3nc[nH]c13)C2` (stereo not given), the pKi in assay [5] is 6.17.

Consider `O=C(NC1CN2CCC1CC2)c1cc(Br)c([N+](=O)[O-])c2nc[nH]c12` (stereo not given), for which the results for the pKi in assay [1] and in assay [2] were 8.06 and less than 5.00, respectively.

Turning to `Nc1c(Cl)cc(C(=O)NC2CN3CCC2CC3)c2[nH]cnc12` (stereo not given), the negative-log Ki (pKi) in assay [1] is 9.62; in assay [2] it was 6.73.

In the case of `CCC1CCN(C)C[C@H]1NC(=O)c1cccc2[nH]cnc12` (stereo not given in full), in the assay listed under Cavia porcellus [3], the Kb is 0.251 nM. The values for the pKi in assay [1] and in assay [2] were 8.59 and less than 6.00, respectively.

Turning to `CN1C2CCC1CC(OC(=O)c1cccc3[nH]cnc13)C2` (stereo in doubt; 23), the negative-log Ki (pKi) in assay [5] was less than 6.00; in assay [2], less than 5.00.

Consider `O=C(N[C@@H]1CN2CCC1CC2)c1cc(Cl)c([N+](=O)[O-])c2nc[nH]c12`, for which, in the assay filed under Cavia porcellus [3], the Kb is 0.794 nM. The results for the pKi in assay [1] and in assay [2] were 8.77 and less than 6.00, respectively. For the same molecule, the ED50 in assay [4] was 68000 nM.

With `Nc1c(Br)cc(C(=O)NC2CN3CCC2CC3)c2[nH]cnc12` (stereo not given), the pKi in assay [1] was 9.38; in assay [2] it was 6.64.

Take `CN1C2CCC1CC(OC(=O)c1cccc3[nH]cnc13)C2` (stereo in doubt; 24): the pKi in assay [5] is less than 6.00; in assay [2], less than 5.00.

Regarding `CN1C2CCCC1CC(NC(=O)c1cccc3[nH]cnc13)C2` (stereo not given), the pKi was 6.64 in assay [1] and less than 5.00 in assay [2].

Take `CN1C2CCC1CC(OC(=O)c1cc(Cl)cc3[nH]cnc13)C2` (stereo not given): the pKi in assay [1] is 7.21; in assay [2], 6.45.

`Cc1nccn1CC1CCc2c(c3ccccc3n2C)C1=O` (stereo not given) [ONDANSETRON]: the Kb in the assay listed under Cavia porcellus [6] is 0.126 nM. The same molecule registered an ED50 in assay [4] of 43000 nM.

On to `Nc1ccc(C(=O)NC2CN3CCC2CC3)c2[nH]cnc12` (stereo not given), for which the negative-log Ki (pKi) in assay [1] was 8.62; in assay [2], 6.11.

Regarding `O=C(N[C@H]1CN2CCC1CC2)c1cc(Cl)cc2nc[nH]c12`, the pKi in assay [1] is 9.12; in assay [2], 6.69.

`O=C(N[C@H]1CN2CCC1CC2)c1cc(Br)cc2nc[nH]c12`: the pKi was 8.47 in assay [1] and 6.57 in assay [2].

Turning to `CN1C2CCCC1CC(NC(=O)c1nn(C)c3ccccc13)C2` (stereo not given) [GRANISETRON], in assay [2], the pKi is less than 6.00.
